Laboratory results as given in ChEMBL document CHEMBL1143649, “New clerodane diterpenoids from Laetia procera (Poepp.) Eichler (Flacourtiaceae), with antiplasmodial and antileishmanial activities” (Bioorg Med Chem Lett, 2005).

Assays:
Plasmodium falciparum [1] = test: Antiplasmodial activity for Plasmodium falciparum F32; assay type: functional
Method in brief: (§1)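 Tested against P. falciparum strains FcB1 and F32, with chloroquine as the positive control. Values are means ± SD from independent experiments.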

Leishmania amazonensis [2] = test: Antileishmanial activity against leishmania amazonensis promastigotes stage; assay type: functional
Leishmania amazonensis [3] = test: Antileishmanial activity against leishmania amazonensis axenic amastigotes stage; assay type: functional
Plasmodium falciparum [4] = test: Antiplasmodial activity for Plasmodium falciparum FcB1; assay type: functional; method in brief: as §1
MCF7 [5] = test: Cytotoxic activity against human MCF-7 cells; assay type: cell-based
MCF7 [6] = test: Ratio of cytotoxic activity against human MCF-7 cells to that of antiplasmodial activity against Plasmodium falciparum FcB1; assay type: functional
Method in brief: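 Cytotoxic activity on the MCF7 human tumour line divided by antiplasmodial activity on P. falciparum FcB1.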

SMILES | Activity (Plasmodium falciparum [1]) | Activity (Leishmania amazonensis [2]) | Activity (Leishmania amazonensis [3]) | Activity (Plasmodium falciparum [4]) | Activity (MCF7 [5]) | Ratio (MCF7 [6])
C=C/C(C)=C/C[C@]1(C)[C@H](C)C[C@H](OC)[C@@]2(C=O)C(C=O)=C[C@H](OC(=O)C(C)CC)C[C@@H]12 (some centres not stated) | 6.04 µM | 50.9 µM | 30.3 µM | 3.79 µM | 9.6 µM | 2.7
C=C/C(C)=C/C[C@]1(C)[C@H](C)C[C@H](O)[C@@]23C(=C[C@H](OC(=O)C(C)CC)C[C@@H]12)C(OC(C)=O)OC3OC(C)=O (some centres not stated) | 0.62 µM | 11.1 µM | 5.98 µM | 0.54 µM | 1.54 µM | 2.2
C=C/C(C)=C/C[C@]1(C)[C@H](C)C[C@H](OC)[C@@]23C(=C[C@H](OC(=O)C(C)CC)C[C@@H]12)C(OC(C)=O)OC3OC(C)=O (some centres not stated) | 0.58 µM | 10.9 µM | 47.4 µM | 0.66 µM | 4.38 µM | 6.8
C=C/C(C)=C/C[C@]1(C)[C@H](C)C[C@H](O)[C@@]23C(=C[C@@H](OC(=O)C(C)CC)C[C@@H]12)C(OC(C)=O)OC3OC(C)=O (some centres not stated) | 0.57 µM | 11 µM | 10.5 µM | 0.59 µM | 0.85 µM | 1.3
C=C/C(C)=C/C[C@]1(C)[C@H](C)C[C@H](OC(=O)c2ccccc2)[C@@]23C(=C[C@H](OC(=O)C(C)CC)C[C@@H]12)C(OC(C)=O)OC3OC(C)=O (some centres not stated) | 4.66 µM | >200 µM | >200 µM | 5.35 µM | 27.3 µM | 4.6
CCCCCCCC/C=C\CCCCCC[C@@H]1C(=O)O[C@@H](C)[C@H]1O | 57.6 µM | 111 µM | 129 µM | 27.5 µM | 65.9 µM | 2.1
C=C/C(C)=C/C[C@]1(C)[C@H](C)C[C@H](OC(=O)c2ccccc2)[C@@]23C(=C[C@H](OC(=O)C(C)C)C[C@@H]12)C(OC(C)=O)OC3OC(C)=O (some centres not stated) | 4.44 µM | >200 µM | >200 µM | 6.08 µM | 17.8 µM | 3.1
C[C@@H]1[C@H](O)[C@@H](C)/C=C/C=C/C=C/C=C/C=C/C=C/C=C/[C@H](O[C@@H]2O[C@H](C)[C@@H](O)[C@H](N)[C@@H]2O)C[C@@H]2O[C@](O)(C[C@@H](O)C[C@@H](O)[C@H](O)CC[C@@H](O)C[C@@H](O)CC(=O)O[C@H]1C)C[C@H](O)[C@H]2C(=O)O [AMPHOTERICIN B] | – | 0.3 µM | 0.3 µM | – | – | –
CCN(CC)CCCC(C)Nc1ccnc2cc(Cl)ccc12 (configuration not stated) [CHLOROQUINE] | 0.06 µM | – | – | 0.145 µM | – | –
COc1cccc2c1C(=O)c1c(O)c3c(c(O)c1C2=O)C[C@@](O)(C(=O)CO)C[C@@H]3O[C@H]1C[C@H](N)[C@H](O)[C@H](C)O1 [DOXORUBICIN] | – | – | – | – | 0.4 µM | –
